Test results: ChEMBL document CHEMBL1155840, “Sesquiterpenes from Celastrus vulcanicola as photosynthetic inhibitors” (J Nat Prod, 2008)
pIC50: −log10 of the molar value. Calls of active or inactive are those of the source. No cut-off for these calls is given here.

Experiments:
[1] = system: Spinacia oleracea; assay: (§1) Inhibition of photosynthetic phosphorylation from water to methyl viologen in spinach leaves chloroplast; type: functional
Procedure, shortened: (§2)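 Isolated spinach chloroplasts (20 μg Chl/mL) osmotically ruptured in 100 mM sorbitol, 10 mM KCl, 5 mM MgCl₂, 0.001 M Na⁺-tricine, with 1 mM ADP, 3 mM Pi and 0.05 mM MV. ATP formed was calculated from light-driven alkalization, back-titrated with HCl. I50 read from concentration-response plots; average of three replicates.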

[2] = system: Spinacia oleracea; assay: Effect on uncoupled photosystem 2 in spinach chloroplast assessed as inhibition of electron transport rate of water to sodium silicomolybdate at 200 uM relative to control; design: scale not given: the % may be the effect or the level left
Procedure, shortened: (§3)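 PSII water→silicomolybdate measured in the uncoupled electron flow mixture without MV, plus 200 μM SiMo and 10 μM DCMU. Run at 20 °C with a chloroplast-only blank. Activity given as % of control; average of three replicates.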

[3] = as §1; type: functional, Spinacia oleracea; settings: read-out: I50; procedure, shortened: as §2
[4] = system: Spinacia oleracea; assay: Effect on ATP synthesis in spinach leaves chloroplast assessed as blockade of basal electron transport at 50 uM; type: functional
Procedure, shortened: (§4)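 Spinach chloroplasts at 20 μg chlorophyll/mL, illuminated 1 min in basal electron transport medium (3 mL) with 0.05 mM MV as electron acceptor. Run at 20 °C with a chloroplast-only blank. Rates are in μequiv e⁻ h⁻¹ mg⁻¹ Chl; 100% is the control activity.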

[5] = system: Spinacia oleracea; assay: Effect on ATP synthesis in spinach leaves chloroplast assessed as blockade of phosphorylating electron transport at 50 uM; type: functional
Procedure, shortened: (§5)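 Photophosphorylating noncyclic electron transport run as the basal assay (chloroplasts 20 μg Chl/mL, 1 min light, MV acceptor) with 1 mM ADP and 3 mM Pi added. Temperature 20 °C with a chloroplast-only blank. Activity expressed as % of control.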

[6] = system: Spinacia oleracea; assay: Effect on ATP synthesis in spinach leaves chloroplast assessed as blockade of basal electron transport at 300 uM; type: functional; procedure, shortened: as §4
[7] = system: Spinacia oleracea; assay: Effect on ATP synthesis in spinach leaves chloroplast assessed as blockade of phosphorylating electron transport at 300 uM; type: functional; procedure, shortened: as §5
[8] = system: Spinacia oleracea; assay: Effect on ATP synthesis in spinach leaves chloroplast assessed as blockade of uncoupled electron transport at 50 uM; type: functional
Procedure, shortened: (§6)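 Uncoupled electron transport measured in basal medium with 6 mM NH₄Cl as uncoupler. Actinic light came from a projector lamp through a 5 cm 1% CuSO₄ filter for 2 min. Chloroplasts at 20 μg Chl/mL, 20 °C, blank with chloroplasts alone. Activity given as % of control.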

[9] = system: Spinacia oleracea; assay: Effect on ATP synthesis in spinach leaves chloroplast assessed as blockade of uncoupled electron transport at 300 uM; type: functional; procedure, shortened: as §6
[10] = system: Spinacia oleracea; assay: Effect on uncoupled photosystem 1 in spinach chloroplast assessed as inhibition of electron transport rate of 2,6-dichlorophenol indophenol to methyl viologen at 200 uM relative to control; design: scale not given: the % may be the effect or the level left
Procedure, shortened: (§7)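 Uncoupled PSI flow measured polarographically in 3 mL basal uncoupled medium. Donor was 100 μM DCPIP reduced by 300 μM sodium ascorbate, with 10 μM DCMU to block PSII, 6 mM NH₄Cl and 0.05 mM MV as acceptor. Run at 20 °C; % of control; average of three replicates.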

[11] = system: Spinacia oleracea; assay: Effect on uncoupled photosystem 1 in spinach chloroplast assessed as inhibition of electron transport rate of 2,6-dichlorophenol indophenol to methyl viologen at 300 uM relative to control; design: scale not given: the % may be the effect or the level left; procedure, shortened: as §7
[12] = system: Spinacia oleracea; assay: Inhibition of H+ATPase activity in spinach thylakoid membranes at 300 uM; type: cell membranes
Procedure, shortened: (§8)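 Thylakoid membrane-bound Mg²⁺-ATPase measured during ATP hydrolysis. Released inorganic phosphate determined colorimetrically.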

[13] = system: Spinacia oleracea; assay: Inhibition of light activated thylakoid membrane bound Mg+ATPase activity in spinach leaves at 100 uM relative to control; settings: values are per cent of control; procedure, shortened: as §8
[14] = system: Spinacia oleracea; assay: Inhibition of light activated thylakoid membrane bound Mg+ATPase activity in spinach leaves at 200 uM relative to control; settings: values are per cent of control; procedure, shortened: as §8
[15] = system: Spinacia oleracea; assay: Effect on photosystem 2 interaction site in spinach thylakoid membrane assessed as chlorophil-a fluorescence parameter at 150 uM; type: cell membranes
Procedure, shortened: (§9)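 Freshly lysed spinach chloroplasts (20 μg Chl mL⁻¹) in the basal noncyclic electron transport medium were incubated with the compound for 5 min in the dark at room temperature. Rapid polyphasic Chl a fluorescence of PSII was then recorded at room temperature using a 2 s saturating pulse (2500 μmol […] s⁻¹, 650 nm LEDs). F0, Fm, Fv/Fm and area were read.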

[16] = system: Spinacia oleracea; assay: Effect on photosystem 2 interaction site in spinach thylakoid membrane assessed as chlorophil-a fluorescence parameter at 300 uM; type: cell membranes; procedure, shortened: as §9
[17] = system: Spinacia oleracea; assay: Effect on photosystem 2 interaction site in spinach thylakoid membrane assessed as chlorophil-a fluorescence parameter at 600 uM; type: cell membranes; procedure, shortened: as §9
[18] = system: Spinacia oleracea; assay: Effect on uncoupled photosystem 2 in spinach chloroplast assessed as inhibition of electron transport rate of water to 2,6-dicholorophenol indophenol at 50 uM relative to control; design: scale not given: the % may be the effect or the level left
Procedure, shortened: (§10)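 Uncoupled PSII water→DCPIP followed as DCPIP-supported O₂ evolution, measured polarographically. Basal medium used 300 μM K₃[Fe(CN)₆] in place of MV, with 1 μM DBMIB, 50 μM DCPIP and 6 mM NH₄Cl. Run at 20 °C; % of control; average of three replicates.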

[19] = system: Spinacia oleracea; assay: Effect on uncoupled photosystem 2 in spinach chloroplast assessed as inhibition of electron transport rate of water to 2,6-dicholorophenol indophenol at 100 uM relative to control; design: scale not given: the % may be the effect or the level left; procedure, shortened: as §10
[20] = system: Spinacia oleracea; assay: Effect on uncoupled photosystem 2 in spinach chloroplast assessed as inhibition of electron transport rate of water to 2,6-dicholorophenol indophenol at 200 uM relative to control; design: scale not given: the % may be the effect or the level left; procedure, shortened: as §10
[21] = system: Spinacia oleracea; assay: Effect on uncoupled photosystem 2 in spinach chloroplast assessed as inhibition of electron transport rate of water to 2,6-dicholorophenol indophenol at 300 uM relative to control; design: scale not given: the % may be the effect or the level left; procedure, shortened: as §10
[22] = system: Spinacia oleracea; assay: Effect on uncoupled photosystem 2 in spinach chloroplast assessed as inhibition of electron transport rate of water to sodium silicomolybdate at 50 uM relative to control; design: scale not given: the % may be the effect or the level left; procedure, shortened: as §3
[23] = system: Spinacia oleracea; assay: Effect on uncoupled photosystem 2 in spinach chloroplast assessed as inhibition of electron transport rate of water to sodium silicomolybdate at 100 uM relative to control; design: scale not given: the % may be the effect or the level left; procedure, shortened: as §3
[24] = system: Spinacia oleracea; assay: Effect on uncoupled photosystem 2 in spinach chloroplast assessed as inhibition of electron transport rate of water to sodium silicomolybdate at 300 uM relative to control; design: scale not given: the % may be the effect or the level left; procedure, shortened: as §3
[25] = system: Spinacia oleracea; assay: Effect on uncoupled photosystem 1 in spinach chloroplast assessed as inhibition of electron transport rate of tetramethyl-p-benzohydroquinone to methyl viologen at 50 uM relative to control; design: scale not given: the % may be the effect or the level left
Procedure, shortened: (§11)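 Uncoupled PSI flow TMQH₂→MV monitored polarographically at 20 °C in 3 mL basal electron medium. Additions were 100 μM TMQH₂/300 μM ascorbate, 10 μM DCMU and 6 mM NH₄Cl. Blank with chloroplasts alone; values as % of control; average of three replicates.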

[26] = system: Spinacia oleracea; assay: Effect on uncoupled photosystem 1 in spinach chloroplast assessed as inhibition of electron transport rate of tetramethyl-p-benzohydroquinone to methyl viologen at 100 uM relative to control; design: scale not given: the % may be the effect or the level left; procedure, shortened: as §11
[27] = system: Spinacia oleracea; assay: Effect on uncoupled photosystem 1 in spinach chloroplast assessed as inhibition of electron transport rate of tetramethyl-p-benzohydroquinone to methyl viologen at 200 uM relative to control; design: scale not given: the % may be the effect or the level left; procedure, shortened: as §11
[28] = system: Spinacia oleracea; assay: Effect on uncoupled photosystem 1 in spinach chloroplast assessed as inhibition of electron transport rate of tetramethyl-p-benzohydroquinone to methyl viologen at 300 uM relative to control; design: scale not given: the % may be the effect or the level left; procedure, shortened: as §11
[29] = system: Spinacia oleracea; assay: Effect on uncoupled photosystem 1 in spinach chloroplast assessed as inhibition of electron transport rate of 2,6-dichlorophenol indophenol to methyl viologen at 50 uM relative to control; design: scale not given: the % may be the effect or the level left; procedure, shortened: as §7
[30] = system: Spinacia oleracea; assay: Effect on uncoupled photosystem 1 in spinach chloroplast assessed as inhibition of electron transport rate of 2,6-dichlorophenol indophenol to methyl viologen at 100 uM relative to control; design: scale not given: the % may be the effect or the level left; procedure, shortened: as §7
[31] = system: Spinacia oleracea; assay: Residual light activated thylakoid membrane bound Mg+ATPase activity in spinach leaves at 300 uM relative to control
[32] = system: Spinacia oleracea; assay: Effect on photosystem 2 interaction site in spinach thylakoid membrane assessed as chlorophil-a fluorescence parameter at 10 uM; type: cell membranes

CC(=O)O[C@H]1CC[C@](C)(O)[C@]23OC(C)(C)[C@H]([C@H](OC(=O)/C=C/c4ccccc4)[C@H](OC(=O)c4ccccc4)[C@]12C)[C@H]3OC(C)=O
Activity [1]: inactive

CC(=O)O[C@H]1CC[C@](C)(O)[C@]23OC(C)(C)[C@H]([C@H](OC(=O)/C=C/c4ccccc4)[C@H](OC(=O)c4ccccc4)[C@]12C)[C@H]3O
Activity [2]: 21% | pIC50 [3]: 4.60 | inhibition [4]: 83% | inhibition [5]: 79% | inhibition [6]: 32% | inhibition [7]: 68% | inhibition [8]: 26% | inhibition [9]: 52% | Activity [10]: 100% | Activity [11]: 100% | inhibition [12]: 13% | residual activity [13]: 91% | residual activity [14]: 89% | Flu intensity [15]: 1220 | Flu intensity [16]: 1260 | Flu intensity [17]: 875 | Activity [18]: 93% | Activity [19]: 80% | Activity [20]: 71% | Activity [21]: 64% | Activity [22]: 32% | Activity [23]: 32% | Activity [24]: 11% | Activity [25]: 115% | Activity [26]: 129% | Activity [27]: 120% | Activity [28]: 131% | Activity [29]: 106% | Activity [30]: 100% | residual activity [31]: 87%

CC(=O)O[C@H]1CC[C@@H](C)[C@]23OC(C)(C)[C@H]([C@H](OC(=O)/C=C/c4ccccc4)[C@H](OC(=O)c4ccccc4)[C@]12C)[C@H]3O
pIC50 [3]: 4.36

CN(C)C(=O)Nc1ccc(Cl)c(Cl)c1
Flu intensity [32]: 1200
